The values that follow come from the array DNA melting data of Ke et al. (doi:10.1101/2024.01.08.574731).

Data set [1] in a line: folding enthalpy; higher = less favourable; fluorescence melt of hairpins on a sequencing array, two-state fit. Particulars: sodium 0.088 M. The gist of the method:
(§1)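 Hairpins were imaged by Cy3 fluorescence on a sequenced MiSeq flow cell with annealed Cy3 and quencher oligos, in 50 mM Na-HEPES pH 8.0, 25 mM NaCl, in 2.5 °C steps up to 60 °C. Bootstrapped two-state fits of normalised signals gave melting temperature and folding enthalpy. Four replicates were combined by inverse variance, and fitted temperatures were raised by 9.35 °C to match UV melts.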

Data set [2] in a line: melting temperature; fluorescence melt of hairpins on a sequencing array, two-state fit, raised by 9.35 °C to match UV melts. The following applies: sodium 0.088 M. The method in brief:
as §1

Turning to GCTGGGGGAAACTCCAGC (((((.(....).))))), the folding enthalpy in data set [1] is -37.6 kcal/mol. Besides, in data set [2], the Tm came out at 58 °C.
The corresponding values for GCTGGGTCGAAAGACAGC (((..(((....)))))) are -19.9 kcal/mol and 46 °C.
The corresponding values for GCTGGTCCGAAAGGAAGC (((..(((....)))))) are -13.2 kcal/mol and 34.9 °C.
On to GCTGGTCGAAAGACAAGC (((.(((....))).))), for which the folding enthalpy in data set [1] is -41.4 kcal/mol. For the same sequence, in data set [2], the Tm amounted to 56.2 °C.
The corresponding values for GCTGGTCGAAAGACGAGC (((.(((....))).))) are -54.3 kcal/mol and 54.5 °C.
On to GCTGGTGGAAACGTCAGC ((((..(....)..)))), for which the folding enthalpy in data set [1] was -23.9 kcal/mol. Moreover, in data set [2], the Tm is 43.3 °C.
For GCTGTACGAAAGTAGAGC (((.(((....))).))), in data set [1], the folding enthalpy was -35.3 kcal/mol. Further, in data set [2], the Tm came to 51.7 °C.
As for GCTGTAGGAAACTACAGC (((((((....))))))), in data set [1], the folding enthalpy was -44.6 kcal/mol. The Tm in data set [2] turned out to be 63.3 °C.
For GCTGTAGGAAACTACGGC ((.((((....)))).)) the same measures were -42.9 kcal/mol and 53.3 °C.
The corresponding values for GCTGTAGGAAACTATAGC (((.(((....))).))) are -28.3 kcal/mol and 43.7 °C.
The corresponding values for GCTGTCGAAAGACTCAGC ((((((....)))..))) are -18.7 kcal/mol and 40.5 °C.
Turning to GCTGTGCGAAAGCAGTGC ((..(((....)))..)), in data set [1], the folding enthalpy was -15.8 kcal/mol. The Tm in data set [2] turned out to be 46.6 °C.
For GCTGTGCGAAAGCGCGGC ((.(.((....)).).)) the same measures were -25.3 kcal/mol and 66.6 °C.
GCTGTGCGAAAGCTCCGC ((.(.((....)).).)): the folding enthalpy in data set [1] was -14.5 kcal/mol. The Tm in data set [2] stood at 40 °C.
GCTGTGCGAAAGCTGAGC (((..((....))..))): in data set [1], the folding enthalpy is -16.6 kcal/mol. In data set [2], the Tm was 49.1 °C.
The corresponding values for GCTGTGGCGAAAGCCAGC (((..(((....)))))) are -13.8 kcal/mol and 52.2 °C.
In the case of GCTGTGGGAAACCACAAC (.(((((....))))).), the folding enthalpy in data set [1] is -15.8 kcal/mol. Besides, the Tm in data set [2] stood at 39.2 °C.
For the sequence GCTGTTGGAAACAACAAC (.(((((....))))).), the folding enthalpy in data set [1] is -15.9 kcal/mol. For the same sequence, the Tm in data set [2] came to 35.2 °C.
The corresponding values for GCTGTTGGAAACAATAGC (((.(((....))).))) are -31.9 kcal/mol and 47.9 °C.
The corresponding values for GCTGTTGGAAACAGTAGC (((..((....))..))) are -11.9 kcal/mol and 41.6 °C.
On to GCTTAACGAAAGTTAGC (((.(((....)))))), for which the folding enthalpy in data set [1] was -21.7 kcal/mol. Moreover, in data set [2], the Tm was determined as 44.9 °C.
For GCTTAACGAAAGTTCAGC (((.(((....))).))) the same measures were -31.6 kcal/mol and 44.4 °C.
The corresponding values for GCTTAAGCGAAAGCTAGC (((..(((....)))))) are -17.6 kcal/mol and 40.5 °C.
The corresponding values for GCTTAAGGAAACCTAAGC (((((.(....).))))) are -22.8 kcal/mol and 35.7 °C.
On to GCTTACACGAAAGTGAGC (((..(((....)))))), for which, in data set [1], the folding enthalpy was -16.9 kcal/mol. Besides, the Tm in data set [2] came to 38.8 °C.
Turning to GCTTACCGAAAGGTAGC (((.(((....)))))), the folding enthalpy in data set [1] is -19.8 kcal/mol. In addition, the Tm in data set [2] amounted to 53 °C.
For GCTTACGAAAGTAAAGC ((((((....))).))) the same measures were -23.8 kcal/mol and 49.6 °C.
For GCTTACGAAAGTAGAAGC ((((((....)))..))) the same measures were -24.3 kcal/mol and 38.2 °C.
The corresponding values for GCTTACGAAAGTATAAGC ((((((....)))..))) are -28.6 kcal/mol and 38.3 °C.
For GCTTACGGAAACGTAGGC ((.((((....)))).)), the folding enthalpy in data set [1] is -27.2 kcal/mol. Besides, the Tm in data set [2] is 50 °C.
